ChEMBL document CHEMBL1131242, “6beta-Acetoxynortropane: a potent muscarinic agonist with apparent selectivity toward M2-receptors” (J Med Chem, 1998)
Residue numbers refer to the chain shown, from its start.

Assays:
[1] = biological target: T1, Muscarinic acetylcholine receptor M3 (Homo sapiens, UniProt P20309); assay: Inhibitory activity against stimulation of [3H]inositol monophosphate accumulation in [3H]inositol-labelled CHO transfected cells mediated by Muscarinic acetylcholine receptor M3
Target sequence in this assay (P20309 whole entry, looked up): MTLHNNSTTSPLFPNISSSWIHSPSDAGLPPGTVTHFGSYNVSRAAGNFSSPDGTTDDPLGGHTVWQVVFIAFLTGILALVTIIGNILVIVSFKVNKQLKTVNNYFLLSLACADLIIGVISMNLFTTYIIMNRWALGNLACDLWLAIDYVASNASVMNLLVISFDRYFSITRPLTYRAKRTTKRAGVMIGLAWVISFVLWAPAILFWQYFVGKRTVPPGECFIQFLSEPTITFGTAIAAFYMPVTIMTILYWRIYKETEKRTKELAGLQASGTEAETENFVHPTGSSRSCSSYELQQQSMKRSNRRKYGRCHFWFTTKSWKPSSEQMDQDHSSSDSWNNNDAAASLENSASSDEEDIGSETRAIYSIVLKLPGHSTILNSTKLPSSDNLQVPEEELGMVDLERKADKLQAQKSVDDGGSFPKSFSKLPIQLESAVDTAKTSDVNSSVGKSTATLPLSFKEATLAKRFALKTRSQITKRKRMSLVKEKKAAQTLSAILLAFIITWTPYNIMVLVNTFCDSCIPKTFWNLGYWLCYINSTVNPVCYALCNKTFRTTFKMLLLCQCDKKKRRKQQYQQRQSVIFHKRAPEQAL

[2] = biological target: T1, Muscarinic acetylcholine receptor M3; assay: Percentage inhibition of binding of [3H]quinuclidinyl benzilate to muscarinic receptors in membranes of CHO cells transfected with Muscarinic acetylcholine receptor M3
Target sequence in this assay (P20309 whole entry, looked up): as above

[3] = biological target: T1, Muscarinic acetylcholine receptor M3; assay: Inhibition of binding of [3H]quinuclidinyl benzilate to human Muscarinic acetylcholine receptor M3 in membranes of transfected CHO cells at 100 uM concentration; details: Membrane
Target sequence in this assay (P20309 whole entry, looked up): as above

[4] = biological target: Muscarinic acetylcholine receptor M4 (Homo sapiens) (UniProt P08173); assay: Inhibitory activity against [3H]-cyclic AMP accumulation in CHO transfected cells mediated by Muscarinic acetylcholine receptor M4
[5] = biological target: T2, Muscarinic acetylcholine receptor M4 (Homo sapiens) (UniProt P08173); assay: Inhibition of binding of [3H]quinuclidinyl benzilate to muscarinic receptors in membranes of CHO cells transfected with Muscarinic acetylcholine receptor M4
T2 sequence (whole entry): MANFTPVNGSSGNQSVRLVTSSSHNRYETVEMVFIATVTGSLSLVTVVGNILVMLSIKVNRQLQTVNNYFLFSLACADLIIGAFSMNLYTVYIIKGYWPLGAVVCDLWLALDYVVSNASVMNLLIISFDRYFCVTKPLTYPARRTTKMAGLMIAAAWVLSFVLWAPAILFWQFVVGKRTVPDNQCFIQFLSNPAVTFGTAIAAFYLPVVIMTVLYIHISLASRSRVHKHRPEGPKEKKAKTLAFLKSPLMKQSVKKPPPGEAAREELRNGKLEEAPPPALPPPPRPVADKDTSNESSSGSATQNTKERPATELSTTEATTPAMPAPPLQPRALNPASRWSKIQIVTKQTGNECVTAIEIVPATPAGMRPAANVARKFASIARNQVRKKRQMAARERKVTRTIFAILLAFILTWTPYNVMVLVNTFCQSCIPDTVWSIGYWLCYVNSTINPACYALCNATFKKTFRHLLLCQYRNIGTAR

[6] = biological target: Muscarinic acetylcholine receptor M4 (Homo sapiens) (UniProt P08173); assay: Inhibition of binding of [3H]quinuclidinyl benzilate to Muscarinic acetylcholine receptor M4 in membranes of transfected CHO cells
[7] = biological target: Muscarinic acetylcholine receptor M2 (Homo sapiens) (UniProt P08172); assay: Inhibition of binding of [3H]quinuclidinyl benzilate to Muscarinic acetylcholine receptor M2 in membranes of transfected CHO cells
[8] = biological target: T3, Muscarinic acetylcholine receptor M2 (Homo sapiens, UniProt P08172); assay: (§1) Inhibition of binding of [3H]quinuclidinyl benzilate to muscarinic receptors in membranes of CHO cells transfected with Muscarinic acetylcholine receptor M2; format: cell membranes
T3 sequence (P08172 whole entry): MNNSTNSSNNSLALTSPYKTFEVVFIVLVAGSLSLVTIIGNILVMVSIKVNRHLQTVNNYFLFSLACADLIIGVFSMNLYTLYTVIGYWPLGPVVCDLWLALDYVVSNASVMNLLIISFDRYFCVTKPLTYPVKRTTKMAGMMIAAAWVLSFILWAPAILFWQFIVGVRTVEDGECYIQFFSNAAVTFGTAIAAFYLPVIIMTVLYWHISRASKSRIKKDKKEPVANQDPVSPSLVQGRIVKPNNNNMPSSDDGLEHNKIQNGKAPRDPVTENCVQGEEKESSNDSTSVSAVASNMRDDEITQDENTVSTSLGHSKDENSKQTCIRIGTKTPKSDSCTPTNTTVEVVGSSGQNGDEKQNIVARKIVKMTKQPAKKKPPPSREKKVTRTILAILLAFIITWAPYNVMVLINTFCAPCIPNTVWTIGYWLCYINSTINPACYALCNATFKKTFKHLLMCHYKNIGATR

[9] = biological target: T4, Muscarinic acetylcholine receptor M1 (Rattus norvegicus, UniProt P08482); assay: Inhibition of binding of [3H]oxotremorine M to Muscarinic acetylcholine receptor M1 in rat cerebral cortical membranes; format: cell membranes, Membrane
T4 sequence (P08482 whole entry): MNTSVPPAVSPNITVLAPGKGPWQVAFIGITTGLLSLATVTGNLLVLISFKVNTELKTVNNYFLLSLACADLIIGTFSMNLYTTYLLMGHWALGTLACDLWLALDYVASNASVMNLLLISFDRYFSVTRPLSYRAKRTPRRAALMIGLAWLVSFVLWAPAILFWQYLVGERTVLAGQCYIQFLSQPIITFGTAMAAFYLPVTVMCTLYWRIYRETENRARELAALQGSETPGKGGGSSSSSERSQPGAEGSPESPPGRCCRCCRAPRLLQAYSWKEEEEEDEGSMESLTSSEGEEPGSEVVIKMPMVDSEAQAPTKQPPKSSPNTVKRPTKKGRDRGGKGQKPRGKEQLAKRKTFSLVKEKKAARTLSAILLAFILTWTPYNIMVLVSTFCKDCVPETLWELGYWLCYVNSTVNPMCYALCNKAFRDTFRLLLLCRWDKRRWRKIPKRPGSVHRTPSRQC
Procedure, shortened: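 Agonist radioligand assay: rat cortical membranes with 2 nM [3H]oxotremorine M in 25 mM sodium phosphate pH 7.4 with 5 mM MgCl2, 2 h at 25 °C, in triplicate. Nonspecific binding used 5 µM atropine. Filtration followed by scintillation counting.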

[10] = biological target: T4, Muscarinic acetylcholine receptor M1; assay: The compound was evaluated for inhibition of binding of [3H]quinuclidinyl benzilate to Muscarinic acetylcholine receptor M1 in Rat Cerebral Cortical Membranes
Procedure, shortened: (§2)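 Rat cerebral cortex membranes were homogenised in 50 mM Tris-HCl pH 7.4 and diluted in HEPES binding buffer. They were incubated with 0.2 nM [3H]quinuclidinyl benzilate in 20 mM HEPES pH 7.4 with 10 mM MgCl2 and 100 mM NaCl for 30 min at 37 °C, in triplicate. Nonspecific binding used 1 µM atropine. Filtration was followed by scintillation counting.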

[11] = biological target: T5, Muscarinic acetylcholine receptor M1 (Rattus norvegicus) (UniProt P08482); details: Membrane; 30 uM
T5 sequence (whole entry): T4 sequence (P08482 whole entry)

[12] = biological target: T4, Muscarinic acetylcholine receptor M1; assay: Affinity versus [3H]oxotremorine M (agonist) binding to Muscarinic acetylcholine receptor M1 in Rat Cerebral Cortical Membranes, (Kd=[…])
[13] = biological target: T6, Muscarinic acetylcholine receptor M4 (Homo sapiens, UniProt P08173); assay: (§3) Inhibition of binding of [3H]quinuclidinyl benzilate to muscarinic receptors in membranes of CHO cells transfected with Muscarinic acetylcholine receptor M4; format: cell membranes
T6 sequence (P08173 whole entry): T2 sequence (whole entry)

[14] = biological target: T4, Muscarinic acetylcholine receptor M1; assay: Inhibition of binding of [3H]quinuclidinyl benzilate to Muscarinic acetylcholine receptor M1 in rat cerebral cortical membranes; format: cell membranes, Membrane
Procedure, shortened: as §2

[15] = biological target: T4, Muscarinic acetylcholine receptor M1; assay: Affinity versus [3H]quinuclidinyl benzilate (antagonist) binding to Muscarinic acetylcholine receptor M1 in Rat Cerebral Cortical Membranes,
Procedure, shortened: as §2

[16] = biological target: T7, Neuronal acetylcholine receptor; alpha4/beta2 (Rattus norvegicus, UniProt P09483+P12390); assay: Inhibition of binding of [3H]nicotine to Nicotinic acetylcholine receptor alpha4-beta2 in rat cerebral cortical membranes; format: cell membranes, Membrane
T7 sequence (P09483 whole entry): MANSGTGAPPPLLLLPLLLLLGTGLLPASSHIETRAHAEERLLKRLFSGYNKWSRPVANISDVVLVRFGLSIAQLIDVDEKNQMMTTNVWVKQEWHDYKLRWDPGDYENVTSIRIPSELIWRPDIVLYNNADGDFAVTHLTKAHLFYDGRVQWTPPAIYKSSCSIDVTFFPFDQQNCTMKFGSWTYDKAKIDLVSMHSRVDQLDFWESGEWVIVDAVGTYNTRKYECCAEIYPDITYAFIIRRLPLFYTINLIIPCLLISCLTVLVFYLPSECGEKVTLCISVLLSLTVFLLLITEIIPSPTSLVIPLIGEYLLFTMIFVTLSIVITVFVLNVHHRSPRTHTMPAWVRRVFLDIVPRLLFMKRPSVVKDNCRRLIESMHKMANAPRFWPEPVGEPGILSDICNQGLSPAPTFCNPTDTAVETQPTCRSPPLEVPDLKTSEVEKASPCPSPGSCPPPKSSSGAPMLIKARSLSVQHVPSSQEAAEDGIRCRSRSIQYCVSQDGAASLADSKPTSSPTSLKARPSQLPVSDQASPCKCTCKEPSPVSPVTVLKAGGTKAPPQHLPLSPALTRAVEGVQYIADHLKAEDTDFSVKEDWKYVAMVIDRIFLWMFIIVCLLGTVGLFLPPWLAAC
T7 sequence (P12390 whole entry): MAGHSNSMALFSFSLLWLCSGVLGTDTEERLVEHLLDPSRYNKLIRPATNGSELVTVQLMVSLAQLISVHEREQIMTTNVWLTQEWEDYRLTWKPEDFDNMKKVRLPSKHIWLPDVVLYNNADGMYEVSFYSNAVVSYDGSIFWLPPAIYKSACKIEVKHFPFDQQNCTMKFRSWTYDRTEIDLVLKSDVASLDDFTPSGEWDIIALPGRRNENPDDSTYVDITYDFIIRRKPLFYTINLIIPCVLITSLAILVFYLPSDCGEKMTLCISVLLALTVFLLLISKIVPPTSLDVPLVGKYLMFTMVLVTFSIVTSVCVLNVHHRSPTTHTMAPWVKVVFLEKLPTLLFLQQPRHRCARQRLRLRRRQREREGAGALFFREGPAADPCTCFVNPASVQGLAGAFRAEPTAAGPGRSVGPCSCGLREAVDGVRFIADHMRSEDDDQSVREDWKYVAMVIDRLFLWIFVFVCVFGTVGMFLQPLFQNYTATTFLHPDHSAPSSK
Procedure, shortened: (§4)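 Rat cerebral cortex membranes with 0.2 nM [3H]nicotine in HEPES binding buffer pH 7.4 containing 200 µM diisopropyl fluorophosphate. Incubation was 120 min at 0–4 °C, in triplicate. Nonspecific binding used 1 µM nicotine. Samples were filtered through polyethylenimine-soaked GF/B filters and counted.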

[17] = biological target: T7, Neuronal acetylcholine receptor; alpha4/beta2; assay: The compound was evaluated for percentage inhibition of binding of [3H]- nicotine to Nicotinic acetylcholine receptor alpha4-beta2 in Rat Cerebral Cortical Membranes; format: protein-complex assay
Procedure, shortened: as §4

[18] = biological target: T1, Muscarinic acetylcholine receptor M3; assay: Inhibition of binding of [3H]quinuclidinyl benzilate to muscarinic receptors in membranes of CHO cells transfected with Muscarinic acetylcholine receptor M3; format: cell membranes
Target sequence in this assay (P20309 whole entry): as the sequence (P20309 whole entry, looked up) above

[19] = biological target: T8, Muscarinic acetylcholine receptor M1 (Homo sapiens) (UniProt P11229); assay: (§5) Percentage inhibition of binding of [3H]quinuclidinyl benzilate to muscarinic receptors in membranes of CHO cells transfected with Muscarinic acetylcholine receptor M1; format: cell membranes; details: concentration not given here
T8 sequence (whole entry): T4 sequence (P08482 whole entry) with V5A, S254T, S309P, K320R, G337A, V413I
Procedure, shortened: (§6)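 Membranes from CHO cells expressing human M1–M4 receptors in 25 mM sodium phosphate pH 7.4 with 5 mM MgCl2, 30 min at 37 °C, triplicate. [3H]quinuclidinyl benzilate was 0.2 nM for M1 and M3 and 0.1 nM for M2 and M4. Nonspecific binding used 10 µM atropine for M1 and 1 µM for the others.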

[20] = biological target: T7, Neuronal acetylcholine receptor; alpha4/beta2; assay: Inhibition of binding of [3H]nicotine to Nicotinic acetylcholine receptor alpha4-beta2 in rat cerebral cortical membranes at 100 uM concentration; format: cell membranes, Membrane
Procedure, shortened: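 [3H]nicotine (0.2 nM) binding to rat cortical membranes, with 200 µM diisopropyl fluorophosphate, 120 min at 0–4 °C, triplicate. Nonspecific binding with 1 µM nicotine. Percent inhibition at 100 µM test agent; mean ± SEM, n = 4.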

[21] = biological target: Muscarinic acetylcholine receptor M1 (Homo sapiens) (UniProt P11229); assay: Inhibition of binding of [3H]quinuclidinyl benzilate to human Muscarinic acetylcholine receptor M1 in membranes of transfected CHO cells at 300 uM concentration; details: Membrane
Target sequence in this assay (P11229 whole entry, looked up): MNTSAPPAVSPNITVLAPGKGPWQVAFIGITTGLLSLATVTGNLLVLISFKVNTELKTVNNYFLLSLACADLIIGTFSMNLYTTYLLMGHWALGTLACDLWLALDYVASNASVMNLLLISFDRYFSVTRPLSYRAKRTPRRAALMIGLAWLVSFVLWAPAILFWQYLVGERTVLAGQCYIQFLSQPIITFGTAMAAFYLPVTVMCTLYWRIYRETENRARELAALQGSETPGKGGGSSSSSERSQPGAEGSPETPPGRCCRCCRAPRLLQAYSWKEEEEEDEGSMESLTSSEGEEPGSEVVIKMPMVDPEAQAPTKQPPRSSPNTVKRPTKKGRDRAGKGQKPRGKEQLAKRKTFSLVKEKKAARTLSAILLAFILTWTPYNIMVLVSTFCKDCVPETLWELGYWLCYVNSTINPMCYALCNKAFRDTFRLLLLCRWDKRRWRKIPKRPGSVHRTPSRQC

[22] = biological target: Muscarinic acetylcholine receptor M3 (Rattus norvegicus) (UniProt P08483); assay: Percentage inhibition of binding of [3H]quinuclidinyl benzilate to muscarinic receptors in membranes of CHO cells transfected with Muscarinic acetylcholine receptor M3; format: cell membranes; details: concentration not given here
Chain of Muscarinic acetylcholine receptor M3 (Rattus norvegicus) (P08483 whole entry, looked up): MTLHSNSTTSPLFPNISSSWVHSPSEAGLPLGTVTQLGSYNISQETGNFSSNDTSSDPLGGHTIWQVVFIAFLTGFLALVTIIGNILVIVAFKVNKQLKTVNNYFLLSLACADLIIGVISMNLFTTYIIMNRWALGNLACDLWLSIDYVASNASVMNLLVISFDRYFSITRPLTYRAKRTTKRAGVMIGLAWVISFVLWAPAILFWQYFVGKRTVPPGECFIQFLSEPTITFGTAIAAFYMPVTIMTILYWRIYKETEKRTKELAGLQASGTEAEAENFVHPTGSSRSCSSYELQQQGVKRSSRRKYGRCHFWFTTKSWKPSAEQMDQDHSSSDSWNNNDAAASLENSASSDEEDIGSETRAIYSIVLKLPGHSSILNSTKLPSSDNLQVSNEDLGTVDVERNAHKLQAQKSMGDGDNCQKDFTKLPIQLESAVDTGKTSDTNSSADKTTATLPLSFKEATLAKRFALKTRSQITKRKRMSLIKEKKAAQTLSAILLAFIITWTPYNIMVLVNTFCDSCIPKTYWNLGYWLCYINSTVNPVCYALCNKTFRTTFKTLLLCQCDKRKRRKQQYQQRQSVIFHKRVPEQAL

[23] = biological target: T9, Muscarinic acetylcholine receptor M4 (Rattus norvegicus) (UniProt P08485); assay: as §3; format: cell membranes; details: concentration not given here
T9 sequence (whole entry): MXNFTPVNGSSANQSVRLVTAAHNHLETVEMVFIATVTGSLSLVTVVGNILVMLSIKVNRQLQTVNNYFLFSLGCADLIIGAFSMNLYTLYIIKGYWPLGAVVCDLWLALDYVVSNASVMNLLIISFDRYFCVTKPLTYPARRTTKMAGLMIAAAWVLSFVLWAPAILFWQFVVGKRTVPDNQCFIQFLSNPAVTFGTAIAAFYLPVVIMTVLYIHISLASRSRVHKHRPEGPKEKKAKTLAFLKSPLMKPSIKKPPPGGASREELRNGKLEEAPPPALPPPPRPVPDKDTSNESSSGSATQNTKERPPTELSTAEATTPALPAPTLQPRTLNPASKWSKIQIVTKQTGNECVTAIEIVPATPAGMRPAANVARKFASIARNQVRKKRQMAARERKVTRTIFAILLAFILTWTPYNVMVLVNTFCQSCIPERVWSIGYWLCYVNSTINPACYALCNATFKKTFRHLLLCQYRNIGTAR
Procedure, shortened: as §6

[24] = biological target: T9, Muscarinic acetylcholine receptor M4 (Rattus norvegicus); assay: Inhibition of binding of [3H]quinuclidinyl benzilate to Muscarinic acetylcholine receptor M4 […] at 300 uM concentration; format: cell membranes; details: Membrane
[25] = biological target: T10, Muscarinic acetylcholine receptor M2 (Rattus norvegicus, UniProt P10980); assay: as §1; format: cell membranes
T10 sequence (P10980 whole entry): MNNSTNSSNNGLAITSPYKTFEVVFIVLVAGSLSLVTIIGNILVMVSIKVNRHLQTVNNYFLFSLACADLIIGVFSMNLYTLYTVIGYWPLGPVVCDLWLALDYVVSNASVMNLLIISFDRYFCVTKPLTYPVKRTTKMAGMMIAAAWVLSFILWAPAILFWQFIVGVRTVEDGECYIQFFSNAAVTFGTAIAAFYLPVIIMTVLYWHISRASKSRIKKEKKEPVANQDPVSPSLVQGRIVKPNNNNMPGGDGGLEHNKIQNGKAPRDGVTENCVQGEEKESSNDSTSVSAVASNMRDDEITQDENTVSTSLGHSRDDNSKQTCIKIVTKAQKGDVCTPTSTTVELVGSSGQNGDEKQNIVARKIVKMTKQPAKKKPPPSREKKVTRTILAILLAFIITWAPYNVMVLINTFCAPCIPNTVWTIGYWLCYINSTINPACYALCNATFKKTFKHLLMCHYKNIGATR
Procedure, shortened: as §6

[26] = biological target: T5, Muscarinic acetylcholine receptor M1 (Rattus norvegicus); assay: as §5; format: cell membranes; details: concentration not given here
Procedure, shortened: as §6

`C[C@@H]1O[C@H](C[N+](C)(C)C)C[C@H]1O` [MUSCARINE] gave an EC50 [1] of 0.13 µM, an inhibition [2] of 28% and an inhibition [3] of 28%. The IC50 [4] was 0.47 µM, the Ki [5] was 1.4 µM and the Ki [6] was 1.4 µM.
In the case of `CC(=O)OC1CC2CCCC1N2C` (centres undefined), the Ki [7] is reported as 2.7 µM, the Ki [8] is reported as 2.7 µM and the Ki [9] is reported as 2.6 µM. For the same molecule, the Ki [10] was 280 µM, the inhibition [11] was 48% and the Ki [12] was 2.6 µM. For the same molecule, the Ki [13] was 8.3 µM, the Ki [14] was 280 µM and the Ki [15] was 280 µM. It also gave a Ki [16] of 1.5 µM, a Ki [17] of 1.5 µM and a Ki [6] of 8.3 µM. The Ki [18] was 15 µM and the inhibition [19] was 48%.
Work on `COC(=O)C1=CCCN(C)C1` [ARECOLINE] yielded a Ki [20] of 0.27 µM and a Ki [17] of 0.27 µM.
Work on `COC(=O)[C@H]1CC2NC1CC[C@@H]2O` (some centres undefined) yielded a Ki [7] of 12 µM, an inhibition [21] of 2% and a Ki [9] of 18 µM. The inhibition [22] was 0%, the Ki [12] was 18 µM and the inhibition [3] was 0%. It also gave an inhibition [23] of 33%, an inhibition [24] of 33% and a Ki [16] of 4 µM. The Ki [17] was 4 µM, the Ki [25] was 12 µM and the inhibition [26] was 2%.
